# Bioassay records as filed in PubChem.
# RGS7-Gao reg: modulates binding of RGS7 to human Galphao; hit rate 0.35% among 220,000; Multiplexed bead flow cytometry; actives lie on both sides; AID 1439; binding response (% of control), % at 10 µM; in the data active = binding response below about 49% or above about 150%; inconclusive = no clear call, values can overlap the other calls; inactive = in between;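 note: fluorescent Galphao held in activated GDP-AlF4 state binding bead-coupled RGS7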
# RGS8-Gao: human RGS8-Galphao interaction regulation. P09471. multiplexed bead flow cytometry, RGS8-Galphao binding; actives lie on both sides. response (percent of control binding), % at 10 µM. hit rate 0.34% among 220,000. AID 1423; in the data active = response below about 60% or above about 140%; inactive = in between;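 note: Galphao activated as the GDP aluminium fluoride complex binding bead-coupled RGS8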
# RGS16-Gao: RGS16-Galphao interaction regulator (human); binding response (% of control), % at 10 µM; bead-based flow cytometry RGS16-Galphao binding, fluorescence; actives lie on both sides; hit rate 0.38% among 220,000; O15492+P09471;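 note: Galphao activated by GDP with aluminum fluoride before binding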
# ABCB1 block: blocks JC-1 efflux by human ABCB1 transporter | P08183 | CCRF-Adr cells, flow cytometry | inhibition, % at 6.6 µM | hit rate 0.067% among 190,000 | AID 1326; in the data active = inhibition above about 40%;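 note: 0% = vehicle and 100% = reference inhibitor; higher value means more JC-1 retained so stronger ABCB1 efflux block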
# Target sequence (P08183 whole entry, looked up): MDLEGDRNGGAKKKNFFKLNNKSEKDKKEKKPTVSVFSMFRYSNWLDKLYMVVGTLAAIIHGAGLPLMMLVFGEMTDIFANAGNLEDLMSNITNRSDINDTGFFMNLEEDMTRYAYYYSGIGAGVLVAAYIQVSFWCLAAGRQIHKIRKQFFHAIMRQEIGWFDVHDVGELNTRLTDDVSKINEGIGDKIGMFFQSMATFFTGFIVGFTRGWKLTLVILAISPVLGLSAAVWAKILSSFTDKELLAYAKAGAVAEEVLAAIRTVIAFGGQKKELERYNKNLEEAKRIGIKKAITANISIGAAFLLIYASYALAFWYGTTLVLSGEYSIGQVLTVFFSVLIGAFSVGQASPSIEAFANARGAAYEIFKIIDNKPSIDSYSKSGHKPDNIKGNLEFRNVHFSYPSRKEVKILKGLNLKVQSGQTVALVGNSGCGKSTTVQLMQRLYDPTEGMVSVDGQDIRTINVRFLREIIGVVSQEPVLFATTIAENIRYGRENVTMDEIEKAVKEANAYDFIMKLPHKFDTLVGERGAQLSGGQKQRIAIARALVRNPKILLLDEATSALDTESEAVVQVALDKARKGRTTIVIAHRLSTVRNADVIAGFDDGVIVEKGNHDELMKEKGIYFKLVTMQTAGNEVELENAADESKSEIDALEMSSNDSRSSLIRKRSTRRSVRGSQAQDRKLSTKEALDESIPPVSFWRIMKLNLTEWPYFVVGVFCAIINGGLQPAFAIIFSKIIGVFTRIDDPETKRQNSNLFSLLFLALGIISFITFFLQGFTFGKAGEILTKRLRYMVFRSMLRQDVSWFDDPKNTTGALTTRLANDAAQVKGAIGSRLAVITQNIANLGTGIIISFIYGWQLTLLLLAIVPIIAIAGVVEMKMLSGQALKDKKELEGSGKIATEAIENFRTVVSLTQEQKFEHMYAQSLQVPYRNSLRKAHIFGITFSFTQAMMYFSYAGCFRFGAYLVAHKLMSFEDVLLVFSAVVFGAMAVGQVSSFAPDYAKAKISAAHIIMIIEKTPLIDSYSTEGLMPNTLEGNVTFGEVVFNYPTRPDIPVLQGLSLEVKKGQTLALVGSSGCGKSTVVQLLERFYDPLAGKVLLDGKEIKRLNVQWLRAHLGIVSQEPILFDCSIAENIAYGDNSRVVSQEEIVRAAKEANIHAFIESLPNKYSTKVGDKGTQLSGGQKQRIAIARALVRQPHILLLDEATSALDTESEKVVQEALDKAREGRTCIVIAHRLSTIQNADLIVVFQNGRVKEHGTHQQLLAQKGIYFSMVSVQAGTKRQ
# RGS4-Gao reg: modulates binding of RGS4 to human Galphao. binding response (% of control), % at 10 µM. AID 1415. Multiplexed bead flow cytometry; actives lie on both sides. hit rate 0.33% among 220,000; in the data active = binding response below about 49% or above about 150%; inactive = in between;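 note: fluorescent Galphao activated with aluminum fluoride binding bead-coupled RGS4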
# ABCG2 inh: inhibitors of human ABCG2 transporter, ABCB1 counter-screen. hit rate 0.1% among 190,000. Q9UNQ0. IgMXP3 cells, JC-1 efflux, flow cytometry. inhibition, % at 6.6 µM;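 active = inhibition above 80%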;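 note: 0% = DMSO and 100% = nicardipine control wells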
#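 Assay system – ABCG2 IgMXP3 and barcoded ABCB1 CCRF-Adr cell mix · Input – 3 million cells/mL in well · Reagent – JC-1 fluorescent substrate · Compound – single test compound dose, 6.6 µM final · Timing – 10 min exposure at 25 °C with rotation, no wash · Detection – flow cytometry of retained JC-1 fluorescence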
# RGS4-Gao HTS: modulates binding between human RGS4 and Galphao; shares compounds with RGS16-Gao; multiplexed bead flow cytometry, RGS–Galpha-o binding; RGS4–Galpha-o binding response, % at 10 µM; hit rate 99% among 1,600; AID 1504;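 note: fluorescently labeled Galpha-o bound to GDP with aluminium fluoride binding biotinylated RGS beads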
# Avidin counter: counter-screen: compounds disrupting biotin binding to avidin beads; streptavidin beads, fluorescein-biotin binding, flow cytometry; inhibition, % at 10 µM; shares compounds with RGS16-Gao; 1,700 tested, under 10 active; AID 1783;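 active = inhibition above 50%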;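 note: median green fluorescence of gated singlet beads compared with DMSO control wells; 0% = DMSO wells and 100% = complete loss of bead fluorescence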
# RGS8-Gao confirm: confirmation of regulators of human RGS8-Galphao interaction. bead-based flow cytometry RGS8-Galphao binding, fluorescence; actives lie on both sides. hit rate 3% among 1,700. AID 1836. binding response (% of control), % at 10 µM. shares compounds with RGS16-Gao; in the data active = binding response below about 72% or above about 130%; inactive = in between;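 note: Galphao activated as GDP AlF4 complex before binding bead RGS8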
# RGS7-Gao single: confirmation of regulators of human RGS7-Galphao interaction. shares compounds with RGS16-Gao. bead-based flow cytometry RGS7-Galphao binding; actives lie on both sides. response (percent of control binding), % at 10 µM. hit rate 7.8% among 1,700. AID 1837; in the data active = response below about 75% or above about 130%; inactive = in between;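 note: fluorescent Galphao activated with GDP and aluminum fluoride binding bead-coupled RGS7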
# RGS16-Gao single: RGS16-Galphao interaction regulation, single point confirmation | shares compounds with RGS16-Gao | bead-based flow cytometry, RGS16-Galphao binding; actives lie on both sides | response (% of control binding), % at 10 µM | hit rate 4% among 1,700; in the data active = response below about 74% or above about 130%; inactive = in between;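 note: Galphao activated as the GDP aluminium fluoride complex binding bead-coupled RGS16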
# RGS4-Gao confirm: confirmation of regulators of human RGS4-Galphao interaction; shares compounds with RGS16-Gao; RGS4-Galphao binding, multiplexed bead flow cytometry; actives lie on both sides; binding response (% of control), % at 10 µM; hit rate 4% among 1,700; AID 1840; in the data active = binding response below about 74% or above about 130%; inactive = in between
# RGS19-Gao conf: confirmation of regulators of human RGS19-Galphao interaction; shares compounds with RGS16-Gao; hit rate 5% among 1,700; response (percent of control binding), % at 10 µM; bead-based flow cytometry RGS19-Galphao binding; actives lie on both sides; AID 1841; in the data active = response below about 50% or above about 160%; inactive = in between;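 note: 100% = no compound control and 0% = blank background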
# * marks the source's active call; other numbers are inactive results; u = inconclusive; x = no result given; [ ] = dose if it differs, or a comment. Shown are actives, neighbours in structure and some others; about 0.9% of the full set was active somewhere. Unless noted, the rule behind the calls is not given here.
SMILES,RGS7-Gao reg,RGS8-Gao,RGS16-Gao,ABCB1 block,RGS4-Gao reg,ABCG2 inh,RGS4-Gao HTS,Avidin counter,RGS8-Gao confirm,RGS7-Gao single,RGS16-Gao single,RGS4-Gao confirm,RGS19-Gao conf
Cc1ccc2nc(C)c3c(c2c1)SCC3,u,103.1,193.4*[activator],x,206.8*[activator],x,x,-0.1,101.3,99.8,102.4,100.7,106.5
CC1(C)OC(=O)C(=Cc2ccc(-c3ccc(S(N)(=O)=O)cc3)o2)C(=O)O1,93.7,83.2,93.7,-1.3,94.8,5.9,x,-2.2,72.5*,88.3,95.1,93.0,50.5*
CCCCc1nnc(NC(=O)CC(=O)Nc2ccccc2C(=O)O)s1,93.5,100.3,98.7,-0.3,101.2,1.2,x,x,x,x,x,x,x
O=C(CCN1CCOCC1)NNC(=O)/C(=C/c1ccccc1)NC(=O)c1ccccc1,54.3,86.4,64.0,-0.1,43.0*,-0.6,x,0.8,111.5,100.9,112.2,101.9,101.0
O=C(COc1ccccc1C(=O)N/N=C\c1ccc(O)c(O)c1)N/N=C/c1ccc(O)c(O)c1,13.6*,36.7*,15.9*,-0.7,17.0*,-1.8,x,-3.8,60.5*,21.1*,60.4*,54.0*,53.4
COc1ccc(OCC(=O)N2CCN(S(=O)(=O)c3ccc(Cl)cc3)CC2)cc1,110.6,151.8*[activator],387.9,0.1,116.3,0.7,116.3*,-2.1,102.4,100.1,100.0,100.1,102.8
O=C(NCc1ccccc1)C12CC3CC(CC(C3)C1)C2,100.0,104.3,105.0,0.0,101.6,24.2,x,x,x,x,x,x,x
CSCCC(NC(N)=O)C(=O)NCc1ccccc1Cl (configuration not stated),80.2,94.7,-698.5*,0.3,73.6,-0.5,73.6*,-2.6,99.8,99.0,97.9,98.4,91.1
COc1cc(NC(=O)SC2=NCCS2)cc(OC)c1,u,60.1,46.7,x,40.7*,x,x,-3.0,99.7,100.2,101.5,99.0,105.2
COc1ccc2c(Cl)c(C(=O)N/N=C/c3c(C)[nH]c4ccccc34)sc2c1,156.1*[activator],105.3,127.8,0.0,139.4,0.4,139.4*,1.0,121.1,267.4*[activator],175.1*[activator],186.8*[activator],368.2*[activator]
CCN(CC)S(=O)(=O)c1cccc(-c2nnc(SCCOc3ccccc3C)o2)c1,152.5*[activator],x,210.7*[activator],0.3,177.4*[activator],2.2,x,1.0,101.2,103.6,101.9,103.0,109.1
COc1ccccc1NC(=O)CN(c1ccc([N+](=O)[O-])cc1)S(=O)(=O)c1ccccc1,78.8,84.9,184.9*[activator],3.2,112.9,25.1,112.9*,-1.7,99.5,98.0,102.0,100.5,101.6
CCc1ccc2oc(-c3ccc(OC)cc3)cc(=Nc3cccc(C(=O)O)c3)c2c1,89.2,90.9,94.8,0.0,90.8,3.5,x,x,x,x,x,x,x
C=CCn1c(O)c(N=NC(=O)OCC)c2ccccc21,101.1,102.4,107.0,0.5,100.4,29.6,x,x,x,x,x,x,x
Cc1cccc(C)c1NC(=O)COC(=O)c1nonc1N,107.2,101.2,91.5,-0.3,104.3,-6.4,x,x,x,x,x,x,x
